Experimental data reported in ChEMBL document CHEMBL3822365, “Probing the Anticancer Action of Oridonin with Fluorescent Analogues: Visualizing Subcellular Localization to Mitochondria” (J Med Chem, 2016).
Calls of active or inactive are those of the source. No cut-off for these calls is given here.

Key:
[1] = Cytotoxicity against human Bel7402 cells assessed as growth inhibition at 100 uM after 72 hrs by MTT assay; assay type: functional; conditions: Bel-7402, 72 h, read-out: GI
Procedure, shortened: (§1)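 Bel-7402 cells exposed to compound for 72 h, then MTT read-out of percent growth inhibition at the single stated concentration. Values are the mean of three independent experiments.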

[2] = Cytotoxicity against human Bel7402 cells assessed as growth inhibition at 1 uM after 72 hrs by MTT assay; assay type: functional; conditions: Bel-7402, 72 h, read-out: GI; procedure, shortened: as §1
[3] = Cytotoxicity against human Bel7402 cells assessed as growth inhibition at 10 uM after 72 hrs by MTT assay; assay type: functional; conditions: Bel-7402, 72 h, read-out: GI; procedure, shortened: as §1
[4] = test system: HepG2; assay: Drug uptake in human HepG2 cells at 50 to 100 uM after 1 hr by inverted confocal microscopy; assay type: ADME, cell-based; conditions: hepg2, 1 h
Procedure, shortened: (§2)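 HepG2 cells incubated with probe for 1 h, then intracellular fluorescence imaged by fluorescence microscopy.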

[5] = test system: K562; assay: Antiproliferative activity against human K562 cells; assay type: functional, cell-based
[6] = test system: HeLa; assay: Cytotoxicity against human HeLa cells assessed as inhibition of cell proliferation after 72 hrs by MTT assay; assay type: functional, cell-based
Procedure, shortened: (§3)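 Log-phase cells seeded at 5 × 10^4 cells/mL and exposed to compound for 72 h at 37 °C, 5% CO2. MTT (5 mg/mL) added for a further 4 h, formazan dissolved in DMSO, OD read at 490 nm. Negative reference 0.1% DMSO, positive reference paclitaxel. IC50 given as mean ± SD, n = 3.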

[7] = test system: A549; assay: Dissipation of mitochondrial membrane potential in human A549 cells at 10 uM after 36 hrs by JC-1 staining based confocal microscopy; assay type: functional, cell-based
Procedure, shortened: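 A549 cells were exposed to 10 μM compound for 36 h or left untreated. They were then loaded with 10 μg/mL JC-1 for 30 min at 37 °C and washed 5 min in PBS. The red-to-green fluorescence shift was viewed by confocal microscopy. Done in triplicate.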

[8] = test system: HepG2; assay: Cytotoxicity against human HepG2 cells assessed as inhibition of cell proliferation after 72 hrs by MTT assay; assay type: functional, cell-based; conditions: HepG2, 72 h; procedure, shortened: as §3
[9] = test system: A549; assay: Cytotoxicity against human A549 cells assessed as inhibition of cell proliferation after 72 hrs by MTT assay; assay type: functional, cell-based; conditions: A549, 72 h; procedure, shortened: as §3
[10] = test system: A549; assay: Induction of apoptosis in human A549 cells assessed as cytochrome c release from mitochondria to cytosol at 3 uM after 24 to 48 hrs by MitoTracker probe/DAPI staining based confocal laser scanning microscopy; assay type: functional, cell-based
Procedure, shortened: (§4)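 A549 cells exposed to compound for 24 or 48 h, then stained with MitoTracker Red for 30 min. Cells fixed in 4% formaldehyde, permeabilized with 0.2% Triton X-100 and blocked in 5% BSA for 1 h. Anti-cytochrome c primary antibody applied overnight at 4 °C, then Alexa Fluor 488 goat anti-rabbit for 2 h. DAPI nuclear counterstain, imaged by confocal microscopy.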

[11] = test system: A549; assay: Induction of apoptosis in human A549 cells assessed as cytochrome c release from mitochondria to cytosol at 5 uM after 24 to 48 hrs by MitoTracker probe/DAPI staining based confocal laser scanning microscopy; assay type: functional, cell-based; procedure, shortened: as §4
[12] = test system: A549; assay: Drug uptake in human A549 cells at 1 uM preincubated with compound 25 for 24 hrs followed by compound addition measured after 1 hr by confocal microscopy; assay type: ADME, cell-based; conditions: a549, 1 h
[13] = Drug uptake in mitochondria of human A549 cells at 1 uM after 1 hr by MitoTracker staining based confocal laser scanning microscopy; assay type: ADME; conditions: a549, 1 h
Procedure, shortened: (§5)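 A549 cells were treated with 1 μM probe for 1, 3, 12 or 24 h and washed in PBS. They were then stained with MitoTracker Red CMXRos (200 nM, 0.5 h), washed in cold PBS, fixed with paraformaldehyde and imaged by confocal laser scanning microscopy. Mitochondrial overlap was quantified as Pearson's coefficient (Rr).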

[14] = test system: A549; assay: Drug uptake in human A549 cells at 1 uM after 5 mins by inverted confocal microscopy; assay type: ADME, cell-based; conditions: a549, 5 min
[15] = test system: A549; assay: Drug uptake in human A549 cells at 1 uM preincubated with oridonin for 24 hrs followed by compound addition measured after 1 hr by confocal microscopy; assay type: ADME, cell-based; conditions: a549, 1 h
[16] = test system: HepG2; assay: Drug uptake in human HepG2 cells at 1 uM after 12 hrs by inverted confocal microscopy; assay type: ADME, cell-based; conditions: hepg2, 12 h
Procedure, shortened: (§6)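 Live A549 or HepG2 cells were given 1 μM probe for 12 h and washed with media. Confocal imaging used ex 405/em 460 nm at 40× on an inverted microscope. Each experiment was repeated three times.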

[17] = test system: A549; assay: Drug uptake in human A549 cells at 1 uM preincubated with compound 26 for 24 hrs followed by compound addition measured after 1 hr by confocal microscopy; assay type: ADME, cell-based; conditions: a549, 1 h
[18] = Drug uptake in human A549 cell cytoplasm at 1 uM after 12 hrs by inverted confocal microscopy; assay type: ADME, cell-based; conditions: a549, 12 h; procedure, shortened: as §6
[19] = test system: A549; assay: Dissipation of mitochondrial membrane potential in human A549 cells at 1 uM by JC-1 staining based confocal microscopy; assay type: functional, cell-based; conditions: TDE = time-dependent effect
Procedure, shortened: (§7)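 A549 cells were exposed to 1 μM compound for 12 to 48 h. They were then loaded with JC-1 at 10 μg/mL for 30 min at 37 °C and washed in PBS for 5 min. Aggregate (red, ex 525/em 600 nm) and monomer (green, ex 490/em 535 nm) signals were read by microplate reader or confocal microscope. Value is the red:green ratio, 10000 cells per condition, mean ± SD of three independent experiments.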

[20] = Drug uptake in mitochondria of human A549 cells at 1 uM after 12 hrs by MitoTracker staining based confocal laser scanning microscopy; assay type: ADME; conditions: a549, 12 h; procedure, shortened: as §5
[21] = test system: A549; assay: Dissipation of mitochondrial membrane potential in human A549 cells assessed as ratio of red to green fluorescence at 1 uM after 48 hrs by JC-1 staining based confocal microscopy; assay type: functional; procedure, shortened: as §7
[22] = test system: A549; assay: Dissipation of mitochondrial membrane potential in human A549 cells assessed as ratio of red to green fluorescence at 1 uM after 12 to 48 hrs by JC-1 staining based confocal microscopy; assay type: functional; procedure, shortened: as §7
[23] = test system: HepG2; assay: Drug uptake in human HepG2 cells at 5 uM after 1 hr by inverted confocal microscopy; assay type: ADME, cell-based; conditions: hepg2, 1 h
Procedure, shortened: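 HepG2 cells were incubated with probe at 5 μM for 1 h and then examined by fluorescence microscopy for intracellular staining.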

[24] = Drug uptake in mitochondria of human A549 cells at 1 uM after 24 hrs by MitoTracker staining based confocal laser scanning microscopy; assay type: ADME; conditions: a549, 24 h; procedure, shortened: as §5
[25] = test system: HepG2; assay: Drug uptake in human HepG2 cells at 1 uM after 5 mins by inverted confocal microscopy; assay type: ADME, cell-based; conditions: hepg2, 5 min
[26] = Antiproliferative activity against human NCI-H929 cells assessed as reduction in cell viability after 24 to 72 hrs by MTT assay; assay type: functional, cell-based
[27] = test system: A549; assay: Dissipation of mitochondrial membrane potential in human A549 cells at 20 uM after 1 to 48 hrs by […]; assay type: functional, cell-based
[28] = test system: HepG2; assay: Drug uptake in human HepG2 cells at 20 uM after 1 hr by inverted confocal microscopy; assay type: ADME, cell-based; conditions: hepg2, 1 h; procedure, shortened: as §2

SMILES | inhibition of growth at 100 µM [1] [%] | inhibition of growth at 1 µM [2] [%] | inhibition of growth at 10 µM [3] [%] | IC50 [6] [µM] | IC50 [8] [µM] | IC50 [9] [µM] | other results
C=C1C(=O)[C@]23[C@H](OC(=O)CCCCCCC)[C@H]1CC[C@H]2[C@@]12CO[C@@]3(O)[C@@H](O)[C@@H]1C(C)(C)CC[C@@H]2O | 94.7 | 57.5 | 92.7 |  |  |  | 
CCN(CC)c1ccc2cc(C(=O)OCCO)c(=O)oc2c1 | 9.5 | 0.7 | 3.7 |  |  |  | Drug uptake [4]: Not Active
C=C1C(=O)[C@]23[C@H](OC(=O)CCCC(=O)OCCOCCOC(=O)c4cc5ccc(N(CC)CC)cc5oc4=O)[C@H]1CC[C@H]2[C@@]12CO[C@@]3(O)[C@@H](O)[C@@H]1C(C)(C)CC[C@@H]2O | 94.6 | 1.4 | 70.1 |  |  |  | 
C=C1C(=O)[C@]23C[C@H]1CC[C@H]2[C@]1(COC3=O)[C@@H](OC(C)=O)CCC(C)(C)[C@H]1CO |  |  |  |  |  |  | IC50 [5]: 3.56 µM
C=C1C(=O)[C@]23[C@H](O)[C@H]1CC[C@H]2[C@@]12CO[C@]3(O)[C@@H](O)[C@@H]1C(C)(C)CC[C@@H]2O [ORIDONIN] | 94.6 | 37.9 | 94.8 | 17.8 | 15.2 | 10.4 | Activity [7]: Active; Activity [10]: Active; Activity [11]: Active
C=C1C(=O)[C@]23[C@H](OC(=O)CCCC(=O)OCCCCOC(=O)c4cc5ccc(N(CC)CC)cc5oc4=O)[C@H]1CC[C@H]2[C@@]12CO[C@@]3(O)[C@@H](O)[C@@H]1C(C)(C)CC[C@@H]2O | 93.8 | 88.6 | 94 | 2 | 2.6 | 5.1 | Drug uptake [12]: Not Active; Drug uptake [13]: Active; Drug uptake [14]: Active; Activity [15]: Not Active; Drug uptake [16]: Active; Drug uptake [17]: Active; Drug uptake [18]: Active; Activity [19]: tde; Drug uptake [20]: Active; Ratio [21]: 0.312; Ratio [22]: 1.496; Drug uptake [23]: Active; Drug uptake [24]: Not Active; Drug uptake [25]: Active
C=C1C(=O)[C@]23[C@H](OC(=O)CCC(=O)OCCOC(=O)c4cc5ccc(N(CC)CC)cc5oc4=O)[C@H]1CC[C@H]2[C@@]12CO[C@@]3(O)[C@@H](O)[C@@H]1C(C)(C)CC[C@@H]2O | 94.4 | 11.5 | 72.4 |  |  |  | 
C=C1C(=O)[C@]23[C@H](OC(=O)Cc4cc(=O)oc5cc(N(C)C)ccc45)[C@H]1CC[C@H]2[C@@]12CO[C@@]3(O)[C@@H](O)[C@@H]1C(C)(C)CC[C@@H]2O | 92.4 | 13.6 | 94.5 |  |  |  | 
C=C1C(=O)[C@]23[C@H](O)[C@H]1CC[C@H]2[C@]12CCCC(C)(C)[C@H]1[C@H](O)[C@@]3(O)OC2 |  |  |  |  |  |  | IC50 [26]: 0.85 µM
C=C1C(=O)[C@]23[C@H](OC(=O)CCC(=O)OCCOC(=O)Cc4cc(=O)oc5cc(N(C)C)ccc45)[C@H]1CC[C@H]2[C@@]12CO[C@@]3(O)[C@@H](O)[C@@H]1C(C)(C)CC[C@@H]2O | 93.3 | 1.1 | 46.4 | 4.6 | 8.8 | 11.2 | Drug uptake [16]: Active; Drug uptake [18]: Active; Drug uptake [23]: Active
C[C@H]1C(=O)[C@]23[C@H](O)[C@H]1CC[C@H]2[C@@]12CO[C@@]3(O)[C@@H](O)[C@@H]1C(C)(C)CC[C@@H]2O | 57.2 | 2.1 | 4.2 | 52.7 | 70.6 | 67 | 
CCN(CC)c1ccc2cc(C(=O)OCCCCOC(=O)CCCC(=O)O[C@@H]3[C@H]4CC[C@H]5[C@@]67CO[C@@](O)([C@@H](O)[C@@H]6C(C)(C)CC[C@@H]7O)[C@@]35C(=O)[C@@H]4C)c(=O)oc2c1 | 37.2 | 1.8 | 3.7 | 79.6 | 144 | 78 | Activity [27]: inactive; Drug uptake [28]: Not Active
C=C1C(=O)[C@]23[C@H](OC(=O)CCCC(=O)OCCCOC(=O)c4cc5ccc(N(CC)CC)cc5oc4=O)[C@H]1CC[C@H]2[C@@]12CO[C@@]3(O)[C@@H](O)[C@@H]1C(C)(C)CC[C@@H]2O | 94.6 | 2.7 | 89.9 |  |  |  | 
C=C1C(=O)[C@]23[C@H](OC(=O)CCCC(=O)OCCOC(=O)c4cc5ccc(N(CC)CC)cc5oc4=O)[C@H]1CC[C@H]2[C@@]12CO[C@@]3(O)[C@@H](O)[C@@H]1C(C)(C)CC[C@@H]2O | 94.6 | 4.9 | 85 |  |  |  | 
